Data as given in publication PMC6637745 (Journal of medicinal chemistry, 2018).

Assays:
[1] = Baseline ex vivo biodistribution; assay type: in vivo, male white mice; conditions: mouse brain, followed by gradual washout
[2] = Lipophilicity by shake flask method; assay type: physicochemical; conditions: 1-octanol / phosphate buffer, n = 4
Outline: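 The [11C]-labelled test compound was partitioned between 1-octanol and freshly prepared phosphate buffer by shake flask, and the result expressed as log Poct/water.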

brain MT [3] = experiment: microPET imaging in mice, baseline and blocking; assay type: in vivo, athymic nude male mice
Outline: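 Mice were anaesthetised and transmission-scanned on a Trifoil PET/CT. The [11C] tracer (50 ± 10 μCi) was given by tail vein, followed by 60 min dynamic acquisition. Images were reconstructed with attenuation correction, Fourier rebinning and filtered back-projection, and summed over 0–60 min. In blocking scans, unlabelled test compound (5 mg/kg iv) was given before the tracer, with n = 3.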

brain MT [4] = experiment: microPET imaging in rats; assay type: in vivo; conditions: male Sprague—Dawley rats, n = 2
Outline: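 Anaesthetised Sprague–Dawley rats (n = 2) were transmission-scanned on a Trifoil PET/CT. The [11C] tracer (100 ± 20 μCi) was injected into the tail vein and acquired for 60 min. Reconstruction used attenuation correction, Fourier rebinning and filtered back-projection, and images were summed over 0–60 min.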

[5] = Stability in ethanol–saline formulation; assay type: physicochemical; conditions: 5% ethanol–saline formulation, sterile conditions, 4 h, n = 4
Outline: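 The stability of the [11C]-labelled test compound was checked by reverse-phase HPLC with photodiode-array and sodium iodide radioactivity detectors.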

MT = experiment: Blocking biodistribution with cold MPC-6827; assay type: in vivo, male white mice
Outline: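 This was a blocking biodistribution. Unlabelled test compound (5 mg/kg iv) was given 20 min before tail-vein injection of the [11C] tracer at 100 ± 20 μCi in 10% ethanol–saline, with no anaesthesia. Tissues were harvested at 30 min, gamma-counted and expressed as %ID/g, with n = 3. Specific binding was taken from blocked versus baseline uptake.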

[6] = biological target: all other tested biogenic brain receptors, transporters, enzymes, and protein targets; experiment: NIMH-PDSP binding affinity panel; conditions: all other tested targets except H4R and σ1R
α1A-1C = experiment: NIMH-PDSP binding affinity panel; conditions: read-out: affinity
σ2 = σ2 (Homo sapiens, UniProt Q5BJF2); experiment: NIMH-PDSP binding affinity panel
β1–3 = experiment: NIMH-PDSP binding affinity panel; conditions: read-out: affinity
NT (neurotrophin) = experiment: NIMH-PDSP binding affinity panel; conditions: read-out: affinity
KOP = KOP (Homo sapiens, UniProt P41145); experiment: NIMH-PDSP binding affinity panel
Na + channel = experiment: NIMH-PDSP binding affinity panel; conditions: read-out: affinity
[7] = biological target: EP (prostanoid receptors); experiment: NIMH-PDSP binding affinity panel; conditions: read-out: affinity
A (adenosine) = experiment: NIMH-PDSP binding affinity panel; conditions: read-out: affinity
PKC = experiment: NIMH-PDSP binding affinity panel; conditions: read-out: affinity, protein kinase C
NET = NET (Homo sapiens, UniProt P23975); experiment: NIMH-PDSP binding affinity panel
oxytocin = oxytocin (Homo sapiens, UniProt P30559); experiment: NIMH-PDSP binding affinity panel
α2A-2C = experiment: NIMH-PDSP binding affinity panel; conditions: read-out: affinity
[8] = over 100 cancer patients including GBM; cited from earlier work
KA (kainate) = experiment: NIMH-PDSP binding affinity panel; conditions: read-out: affinity
PBR = PBR (Homo sapiens, UniProt P30536); experiment: NIMH-PDSP binding affinity panel
AMPA = experiment: NIMH-PDSP binding affinity panel; conditions: read-out: affinity
BZP (benzodiazepine) = experiment: NIMH-PDSP binding affinity panel; conditions: read-out: affinity
cancer animal models = conditions: variety of cancer animal models; cited from earlier work
MDR1 = MDR1 (Homo sapiens, UniProt P08183); experiment: NIMH-PDSP binding affinity panel
5-HT1A-1E = experiment: NIMH-PDSP binding affinity panel; conditions: read-out: affinity
NK (neurokinin) = experiment: NIMH-PDSP binding affinity panel; conditions: read-out: affinity
5-HT2A-2C = experiment: NIMH-PDSP binding affinity panel; conditions: read-out: affinity
SERT = SERT (Homo sapiens, UniProt P31645); experiment: NIMH-PDSP binding affinity panel
GABA = experiment: NIMH-PDSP binding affinity panel; conditions: read-out: affinity
mGluR = experiment: NIMH-PDSP binding affinity panel; conditions: read-out: affinity, metabotropic glutamate receptors
NOP = NOP (Homo sapiens, UniProt P41146); experiment: NIMH-PDSP binding affinity panel
H1 = H1 (Homo sapiens, UniProt P35367); experiment: NIMH-PDSP binding affinity panel
D1-D5 = experiment: NIMH-PDSP binding affinity panel; conditions: read-out: affinity; D1-D5 dopamine
I = experiment: NIMH-PDSP binding affinity panel; conditions: read-out: affinity
[9] = rodents, blood; cited from earlier work
DAT = DAT (Homo sapiens, UniProt Q01959); experiment: NIMH-PDSP binding affinity panel
CB1, CB2 = experiment: NIMH-PDSP binding affinity panel; conditions: read-out: affinity; CB1, CB2 cannabinoid
smoothened = smoothened (Homo sapiens, UniProt Q99835); experiment: NIMH-PDSP binding affinity panel
NMΔA = experiment: NIMH-PDSP binding affinity panel; conditions: read-out: affinity
5-HT3-7 = experiment: NIMH-PDSP binding affinity panel; conditions: read-out: affinity
VMAT 1,2 = experiment: NIMH-PDSP binding affinity panel; conditions: read-out: affinity; VMAT 1,2, vesicular monoamine transporter
M (muscarinic) = experiment: NIMH-PDSP binding affinity panel; conditions: read-out: affinity
Ca+ channel = experiment: NIMH-PDSP binding affinity panel; conditions: read-out: affinity
HERG = HERG (Homo sapiens, UniProt Q12809); experiment: NIMH-PDSP binding affinity panel
DOR = DOR (Homo sapiens, UniProt P41143); experiment: NIMH-PDSP binding affinity panel
[10] = 30 min, MPC-6827 5 mg/kg iv 20 min prior to radioligand, n = 3

Sequence of KOP (P41145 whole entry): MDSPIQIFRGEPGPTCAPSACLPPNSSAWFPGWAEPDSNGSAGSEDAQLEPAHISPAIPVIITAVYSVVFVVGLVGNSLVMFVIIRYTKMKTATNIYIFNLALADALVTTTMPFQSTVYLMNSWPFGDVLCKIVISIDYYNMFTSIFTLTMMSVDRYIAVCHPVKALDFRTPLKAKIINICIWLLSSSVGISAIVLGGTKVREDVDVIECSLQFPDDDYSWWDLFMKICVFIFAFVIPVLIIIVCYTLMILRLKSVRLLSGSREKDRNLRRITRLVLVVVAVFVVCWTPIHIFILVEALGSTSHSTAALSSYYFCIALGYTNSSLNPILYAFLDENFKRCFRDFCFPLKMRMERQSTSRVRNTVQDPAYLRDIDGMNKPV
Sequence of H1 (P35367 whole entry): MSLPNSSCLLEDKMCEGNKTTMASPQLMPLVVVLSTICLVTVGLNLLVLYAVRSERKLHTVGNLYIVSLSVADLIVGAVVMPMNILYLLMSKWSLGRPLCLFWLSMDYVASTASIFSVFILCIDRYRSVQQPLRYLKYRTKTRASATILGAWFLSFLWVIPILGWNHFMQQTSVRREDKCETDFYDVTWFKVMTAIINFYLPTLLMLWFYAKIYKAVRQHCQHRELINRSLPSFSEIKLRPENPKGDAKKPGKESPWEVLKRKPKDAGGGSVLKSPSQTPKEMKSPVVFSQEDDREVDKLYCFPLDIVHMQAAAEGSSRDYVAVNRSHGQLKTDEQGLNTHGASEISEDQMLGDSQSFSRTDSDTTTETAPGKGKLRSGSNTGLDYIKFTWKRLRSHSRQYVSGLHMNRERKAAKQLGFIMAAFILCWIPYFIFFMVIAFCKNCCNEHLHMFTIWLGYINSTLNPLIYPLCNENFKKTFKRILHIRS
Sequence of smoothened (Q99835 28-787): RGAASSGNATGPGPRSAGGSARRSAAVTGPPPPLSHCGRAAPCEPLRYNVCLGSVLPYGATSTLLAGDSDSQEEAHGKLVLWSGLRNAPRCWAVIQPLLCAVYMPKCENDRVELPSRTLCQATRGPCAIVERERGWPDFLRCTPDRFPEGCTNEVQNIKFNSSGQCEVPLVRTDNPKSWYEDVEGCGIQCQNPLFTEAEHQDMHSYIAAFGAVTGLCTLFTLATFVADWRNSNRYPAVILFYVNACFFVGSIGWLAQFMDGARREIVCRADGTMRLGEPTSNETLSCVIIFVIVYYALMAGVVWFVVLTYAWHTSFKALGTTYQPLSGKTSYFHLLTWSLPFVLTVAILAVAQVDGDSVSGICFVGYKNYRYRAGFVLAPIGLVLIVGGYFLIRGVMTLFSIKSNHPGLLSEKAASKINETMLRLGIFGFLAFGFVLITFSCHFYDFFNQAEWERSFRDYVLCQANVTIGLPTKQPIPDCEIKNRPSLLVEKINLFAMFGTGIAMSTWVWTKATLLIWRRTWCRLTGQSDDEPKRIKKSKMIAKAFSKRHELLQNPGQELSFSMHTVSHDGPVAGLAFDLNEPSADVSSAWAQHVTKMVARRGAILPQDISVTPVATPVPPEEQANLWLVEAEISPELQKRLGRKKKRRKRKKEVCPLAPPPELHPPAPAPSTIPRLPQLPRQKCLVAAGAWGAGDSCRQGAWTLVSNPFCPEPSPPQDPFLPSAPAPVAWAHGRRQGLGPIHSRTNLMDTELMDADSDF
Sequence of oxytocin (P30559 whole entry): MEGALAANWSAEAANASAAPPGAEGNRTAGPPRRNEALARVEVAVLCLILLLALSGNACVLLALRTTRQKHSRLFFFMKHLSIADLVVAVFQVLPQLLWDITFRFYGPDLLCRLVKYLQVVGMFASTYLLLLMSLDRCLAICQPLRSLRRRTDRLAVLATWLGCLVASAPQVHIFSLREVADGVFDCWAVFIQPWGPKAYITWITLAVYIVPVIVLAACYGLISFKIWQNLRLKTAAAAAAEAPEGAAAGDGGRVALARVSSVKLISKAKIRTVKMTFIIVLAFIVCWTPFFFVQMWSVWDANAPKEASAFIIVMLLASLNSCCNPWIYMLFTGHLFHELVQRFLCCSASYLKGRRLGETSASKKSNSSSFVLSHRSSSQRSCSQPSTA
Sequence of MDR1 (P08183 whole entry, species assumed): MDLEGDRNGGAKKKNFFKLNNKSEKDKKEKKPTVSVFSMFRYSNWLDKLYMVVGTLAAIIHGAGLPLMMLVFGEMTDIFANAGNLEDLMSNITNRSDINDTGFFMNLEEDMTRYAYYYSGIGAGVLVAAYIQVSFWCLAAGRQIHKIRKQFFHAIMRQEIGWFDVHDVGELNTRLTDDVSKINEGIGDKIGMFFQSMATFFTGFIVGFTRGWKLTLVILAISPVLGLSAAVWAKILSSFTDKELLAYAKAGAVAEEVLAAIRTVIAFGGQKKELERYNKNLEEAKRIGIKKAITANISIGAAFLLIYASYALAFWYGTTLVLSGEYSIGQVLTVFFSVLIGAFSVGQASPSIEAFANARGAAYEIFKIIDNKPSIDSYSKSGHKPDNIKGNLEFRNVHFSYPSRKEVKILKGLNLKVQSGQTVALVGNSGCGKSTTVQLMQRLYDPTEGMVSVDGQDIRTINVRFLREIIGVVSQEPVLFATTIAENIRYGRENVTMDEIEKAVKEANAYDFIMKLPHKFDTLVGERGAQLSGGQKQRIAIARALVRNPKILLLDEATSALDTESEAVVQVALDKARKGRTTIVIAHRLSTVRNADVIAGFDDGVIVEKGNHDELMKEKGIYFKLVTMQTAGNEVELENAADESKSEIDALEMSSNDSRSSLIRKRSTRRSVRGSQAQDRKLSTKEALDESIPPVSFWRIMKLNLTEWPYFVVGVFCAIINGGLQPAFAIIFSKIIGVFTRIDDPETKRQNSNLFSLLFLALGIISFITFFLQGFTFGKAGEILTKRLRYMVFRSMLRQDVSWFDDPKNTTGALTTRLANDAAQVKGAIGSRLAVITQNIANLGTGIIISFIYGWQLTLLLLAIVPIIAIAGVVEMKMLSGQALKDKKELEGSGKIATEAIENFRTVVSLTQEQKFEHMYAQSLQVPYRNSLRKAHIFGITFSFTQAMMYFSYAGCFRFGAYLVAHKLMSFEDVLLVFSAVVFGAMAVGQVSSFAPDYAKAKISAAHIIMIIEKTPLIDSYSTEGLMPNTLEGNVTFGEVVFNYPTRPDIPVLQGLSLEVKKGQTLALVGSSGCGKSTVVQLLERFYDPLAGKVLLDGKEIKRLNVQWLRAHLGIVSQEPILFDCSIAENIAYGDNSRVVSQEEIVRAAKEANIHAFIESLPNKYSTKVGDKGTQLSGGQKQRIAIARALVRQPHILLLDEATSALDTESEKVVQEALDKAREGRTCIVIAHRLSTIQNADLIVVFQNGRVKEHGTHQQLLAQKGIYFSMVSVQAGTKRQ
Sequence of NET (P23975 whole entry): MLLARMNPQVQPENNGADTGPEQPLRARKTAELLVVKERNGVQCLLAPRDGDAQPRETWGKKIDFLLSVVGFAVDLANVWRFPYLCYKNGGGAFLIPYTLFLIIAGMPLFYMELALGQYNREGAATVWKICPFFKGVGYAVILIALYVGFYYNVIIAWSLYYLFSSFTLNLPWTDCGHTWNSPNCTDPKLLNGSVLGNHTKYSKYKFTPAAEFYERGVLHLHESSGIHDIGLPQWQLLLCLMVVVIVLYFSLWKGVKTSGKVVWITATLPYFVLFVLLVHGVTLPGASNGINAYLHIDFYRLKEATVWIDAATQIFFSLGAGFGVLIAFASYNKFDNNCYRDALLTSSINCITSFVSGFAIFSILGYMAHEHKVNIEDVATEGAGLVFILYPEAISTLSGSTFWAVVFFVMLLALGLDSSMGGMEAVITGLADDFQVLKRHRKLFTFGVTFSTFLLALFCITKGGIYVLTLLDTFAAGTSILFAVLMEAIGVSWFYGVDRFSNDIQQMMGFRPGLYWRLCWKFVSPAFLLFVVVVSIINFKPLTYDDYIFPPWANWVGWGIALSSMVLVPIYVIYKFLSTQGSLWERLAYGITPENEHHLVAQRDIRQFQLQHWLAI
Sequence of DOR (P41143 whole entry): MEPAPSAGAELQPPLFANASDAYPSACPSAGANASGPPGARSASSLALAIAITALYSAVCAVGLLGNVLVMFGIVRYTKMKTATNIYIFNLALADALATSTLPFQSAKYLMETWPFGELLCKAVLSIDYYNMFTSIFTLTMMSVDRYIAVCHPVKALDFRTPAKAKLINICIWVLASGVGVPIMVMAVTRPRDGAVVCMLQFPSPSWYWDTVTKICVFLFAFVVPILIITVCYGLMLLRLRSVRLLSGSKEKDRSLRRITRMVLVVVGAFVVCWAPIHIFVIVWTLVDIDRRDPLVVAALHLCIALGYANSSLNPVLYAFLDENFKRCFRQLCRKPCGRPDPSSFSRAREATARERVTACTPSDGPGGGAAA
Sequence of NOP (P41146 whole entry): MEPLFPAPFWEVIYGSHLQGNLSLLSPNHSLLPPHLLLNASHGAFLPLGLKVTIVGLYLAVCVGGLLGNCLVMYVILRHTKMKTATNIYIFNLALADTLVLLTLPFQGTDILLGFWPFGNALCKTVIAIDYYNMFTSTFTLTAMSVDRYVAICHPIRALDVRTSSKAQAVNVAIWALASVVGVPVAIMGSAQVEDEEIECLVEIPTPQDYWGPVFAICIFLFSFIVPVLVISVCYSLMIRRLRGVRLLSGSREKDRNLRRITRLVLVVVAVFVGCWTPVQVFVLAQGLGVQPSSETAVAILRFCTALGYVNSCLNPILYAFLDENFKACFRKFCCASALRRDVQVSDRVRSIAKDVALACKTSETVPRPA
Sequence of PBR (P30536 whole entry, species assumed): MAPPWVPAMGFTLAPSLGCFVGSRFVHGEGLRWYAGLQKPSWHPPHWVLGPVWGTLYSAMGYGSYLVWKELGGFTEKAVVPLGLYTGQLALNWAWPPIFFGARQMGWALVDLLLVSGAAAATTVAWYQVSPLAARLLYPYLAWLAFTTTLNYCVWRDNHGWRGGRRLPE
Sequence of σ2 (Q5BJF2 whole entry): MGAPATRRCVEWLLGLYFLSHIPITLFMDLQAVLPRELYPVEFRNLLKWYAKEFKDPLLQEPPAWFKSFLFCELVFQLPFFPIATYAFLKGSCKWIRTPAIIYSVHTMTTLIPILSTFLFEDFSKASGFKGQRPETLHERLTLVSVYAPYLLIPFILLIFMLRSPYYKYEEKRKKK

Cc1nc(N(C)c2ccc(O[11CH3])cc2)c2ccccc2n1 [[^11C]MPC-6827]
time of peak brain activity [1]: 5 min | log Poct/water [2]: 3.8 | BBB penetration and brain retention (microPET) (brain MT [3]; athymic nude male mice, n = 3, 0–60 min): penetrates the BBB and shows excellent retention in mouse brain | radioligand binding in thyroid or salivary gland during blocking (microPET) (brain MT [3]; blocking with 5 mg/kg MPC-6827, mice): displaced | blocking of brain activity (microPET) (brain MT [3]; iv 5 mg/kg unlabeled MPC-6827, n = 3): substantially blocked | BBB penetration and brain retention (microPET) (brain MT [4]): BBB penetration and excellent retention | stability in formulation [5]: stable | specific binding in brain (MT; [10]): 70% | specific binding in heart (MT; [10]): 16% | specific binding in lungs (MT; [10]): 30% | specific binding in muscles (MT; [10]): 60% | specific binding in pancreas (MT; [10]): 20% | specific binding in the rest of the tested regions (MT; 30 min, regions other than brain, muscles, spleen, lungs, pancreas, heart): no significant specific binding | displacement of kidney and liver binding (MT; blocking with cold MPC-6827, mice): not displaced | ratio of specific to nonspecific binding in brain relative to muscle (MT; brain vs muscle, Figure 1B): 10 times

COc1ccc(N(C)c2nc(C)nc3ccccc23)cc1 [MPC-6827]
Ki [6]: > 10 µM | Ki (α1A-1C): > 10 µM | Ki (σ2): > 10 µM | Ki (β1–3): > 10 µM | Ki (NT (neurotrophin)): > 10 µM | Ki (KOP): > 10 µM | Ki (Na + channel): > 10 µM | Ki [7]: > 10 µM | Ki (A (adenosine)): > 10 µM | Ki (PKC): > 10 µM | Ki (NET): > 10 µM | Ki (oxytocin): > 10 µM | Ki (α2A-2C): > 10 µM | safety in human subjects [8]: proven to be safe | Ki (KA (kainate)): > 10 µM | Ki (PBR): > 10 µM | Ki (AMPA): > 10 µM | Ki (BZP (benzodiazepine)): > 10 µM | tumor growth in cancer animal models (cancer animal models): suppression of tumor growth | Ki (MDR1): > 10 µM | Ki (5-HT1A-1E): > 10 µM | Ki (NK (neurokinin)): > 10 µM | Ki (5-HT2A-2C): > 10 µM | Ki (SERT): > 10 µM | Ki (GABA): > 10 µM | Ki (mGluR): > 10 µM | Ki (NOP): > 10 µM | Ki (H1): > 10 µM | Ki (D1-D5): > 10 µM | Ki (I): > 10 µM | plasma binding [9]: 98.2% | Ki (DAT): > 10 µM | Ki (CB1, CB2): > 10 µM | Ki (smoothened): > 10 µM | Ki (NMΔA): > 10 µM | Ki (5-HT3-7): > 10 µM | Ki (VMAT 1,2): > 10 µM | Ki (M (muscarinic)): > 10 µM | Ki (Ca+ channel): > 10 µM | Ki (HERG): > 10 µM | Ki (DOR): > 10 µM
